Source: ChEMBL document CHEMBL4725448, “Substituted Azabicyclo[2.2.1]heptanes as Selective Orexin-1 Antagonists: Discovery of JNJ-54717793” (ACS Med Chem Lett, 2020)
Values after ≈ are worked out from the molar mass of the structure shown.

Tests used:
[1] = AUC in rat assessed as NOAEL at 250 mg/kg, po administered as repeated dose for 5 days; type: ADME, organism-based; set-up: time 5 day, dose 250 mg/kg; conditions: in vivo
[2] = AUC (0 to 24 hrs) in rat assessed as NOAEL at 200 mg/kg/day, po administered as repeated dose for 13 days; type: ADME, organism-based; set-up: route oral, time 13 day, dose 200 mg/kg/day; conditions: in vivo
[3] = Oral bioavailability in rat at 5 mg/kg; type: ADME, organism-based; conditions: in vivo
[4] = Cmax in rat assessed as NOAEL at 200 mg/kg/day, po administered as repeated dose for 6 days; type: ADME, organism-based; set-up: route oral, dose 200 mg/kg/day, time 6 day; conditions: in vivo
[5] = Dissociation constant, pKa of the compound; type: physicochemical
[6] = Cmax in mouse at 1 mg/kg, iv and 5 mg/kg, po; type: ADME, organism-based; set-up: dose 5 mg/kg; conditions: in vivo
[7] = Ex vivo receptor occupancy at OX1R in Sprague-Dawley rat brain tenia tecta using [3H]SB-674042 labelling at 30 mg/kg, po measured after 2 hrs by autoradiography; type: functional
How it was run: (§1)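 Ex vivo OX1R binding autoradiography in rat tenia tecta after a 30 mg/kg po dose; percent occupancy read at 0.5 and 2 h.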

[8] = Stability in dog liver microsomes assessed as extraction ratio; type: ADME, Canis lupus familiaris, Microsome; conditions: read-out: ERH
[9] = Oral bioavailability in mouse at 5 mg/kg; type: ADME, organism-based; conditions: in vivo
[10] = Stability in rat liver microsomes assessed as extraction ratio; type: ADME, Microsome; conditions: read-out: ERH
How it was run: (§2)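 Metabolic stability in human or rat liver microsomes, expressed as extraction ratios.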

[11] = Oral bioavailability in dog at […]; type: ADME, organism-based, Canis lupus familiaris; conditions: in vivo, dose 2.5 mg/kg
[12] = […] clearance in mouse at 1 mg/kg, iv and 5 mg/kg, po; type: ADME, organism-based; conditions: in vivo
[13] = AUC (0 to 24 hrs) in mouse assessed as NOAEL at 200 mg/kg/day, po measured after immediately administered; type: ADME, organism-based; set-up: route oral, dose 200 mg/kg/day, time 13 day; conditions: in vivo
[14] = Oral bioavailability in primate at 5 mg/kg; type: ADME, organism-based; conditions: primates, in vivo
[15] = Protein binding in dog plasma assessed as free fraction; type: ADME, cell-free, Canis lupus familiaris
[16] = Cmax in dog at 0.5 mg/kg, iv and […], po; type: ADME, organism-based, Canis lupus familiaris; set-up: dose 2.5 mg/kg; conditions: in vivo
[17] = Volume of distribution at steady state in rat at 1 mg/kg, iv and 5 mg/kg, po; type: ADME, organism-based; conditions: in vivo, read-out: Vdss
[18] = Volume of distribution at steady state in dog at 0.5 mg/kg, iv and […], po; type: ADME, organism-based, Canis lupus familiaris; conditions: in vivo, dose 2.5 mg/kg, read-out: Vdss
[19] = Cmax in mouse assessed as NOAEL at 200 mg/kg/day, po administered as repeated dose for 13 days; type: ADME, organism-based; set-up: route oral, dose 200 mg/kg/day, time 13 day; conditions: in vivo
[20] = Permeability across basolateral to apical side in MDCK cells; type: ADME, cell-based, Canis lupus familiaris; conditions: dog
[21] = Protein binding in rat plasma assessed as free fraction; type: ADME, cell-free
[22] = Ex vivo receptor occupancy at OX1R in Sprague-Dawley rat brain tenia tecta using [3H]SB-674042 labelling at 10 mg/kg, po measured after 0.5 hrs by autoradiography; type: functional
How it was run: (§3)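 Rats received a single oral dose, and OX1R occupancy was measured by ex vivo binding autoradiography in brain tenia tecta sections at 0.5, 2 and 6 h after dosing. Occupancy is expressed as percent. Brain and plasma drug levels (ng/mL) were also sampled at the 0.5 h time point.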

[23] = AUC (0 to 24 hrs) in rat assessed as NOAEL at 200 mg/kg/day, po administered as repeated dose for 6 days; type: ADME, organism-based; set-up: route oral, time 6 day, dose 200 mg/kg/day; conditions: in vivo
[24] = Cmax in rat assessed as NOAEL at 200 mg/kg/day, po administered as repeated dose for 13 days; type: ADME, organism-based; set-up: route oral, time 13 day, dose 200 mg/kg/day; conditions: in vivo
[25] = Ex vivo receptor occupancy at OX1R in Sprague-Dawley rat brain tenia tecta using [3H]SB-674042 labelling at 30 mg/kg, po measured after 0.5 hrs by autoradiography; type: functional; how it was run: as §1
[26] = Drug concentration in Sprague-Dawley rat brain at 30 mg/kg, po after 0.5 hrs by LC-MS/MS analysis; type: ADME, organism-based; conditions: read-out: Ct
How it was run: (§4)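 Brain and plasma levels (ng/mL) sampled 0.5 h after oral dosing at 10 or 30 mg/kg, alongside the ex vivo tenia tecta occupancy study.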

[27] = Clearance in rat at 1 mg/kg, iv and 5 mg/kg, po; type: ADME, organism-based; conditions: in vivo
[28] = Volume of distribution at steady state in primate; type: ADME; conditions: primates; read-out: Vdss
[29] = Stability in mouse liver microsomes assessed as extraction ratio; type: ADME, Microsome; conditions: read-out: ERH
[30] = Ex vivo receptor occupancy at OX1R in Sprague-Dawley rat brain tenia tecta using [3H]SB-674042 labelling at 10 mg/kg, po measured after 6 hrs by autoradiography; type: functional; how it was run: as §3
[31] = Cmax in rat assessed as NOAEL at 250 mg/kg, po administered as repeated dose for 5 days; type: ADME, organism-based; set-up: route oral, dose 250 mg/kg, time 5 day; conditions: in vivo
[32] = Volume of distribution at steady state in mouse at 1 mg/kg, iv and 5 mg/kg, po; type: ADME, organism-based; conditions: in vivo, read-out: Vdss
[33] = AUC in human at 50 mg/day; type: ADME; set-up: dose 50 mg
[34] = AUC (0 to 24 hrs) in rat assessed as NOAEL at 200 mg/kg/day, po measured after immediately administered; type: ADME, organism-based; set-up: route oral, time 13 day, dose 200 mg/kg/day; conditions: in vivo
[35] = Clearance in mouse at 1 mg/kg, iv and 5 mg/kg, po; type: ADME, organism-based; conditions: in vivo
[36] = Drug concentration in Sprague-Dawley rat plasma at 30 mg/kg, po after 0.5 hrs by LC-MS/MS analysis; type: ADME, organism-based; how it was run: as §4
[37] = Drug concentration in Sprague-Dawley rat plasma at 10 mg/kg, po after 0.5 hrs by LC-MS/MS analysis; type: ADME, organism-based; how it was run: as §4
[38] = Ex vivo receptor occupancy at OX1R in po dosed rat tenia tecta after 60 mins; type: functional, organism-based; conditions: 1 h
[39] = Stability in human liver microsomes assessed as extraction ratio; type: ADME, Microsome; conditions: read-out: ERH; how it was run: as §2
[40] = […] clearance in dog at 0.5 mg/kg, iv and […], po; type: ADME, organism-based, Canis lupus familiaris; conditions: in vivo, dose 2.5 mg/kg
[41] = Clearance in dog at 0.5 mg/kg, iv and […], po; type: ADME, organism-based, Canis lupus familiaris; conditions: in vivo, dose 2.5 mg/kg
[42] = Cmax in dog assessed as NOAEL at 25 mg/kg, po administered for 6 days; type: ADME, organism-based, Canis lupus familiaris; set-up: route oral, dose 25 mg/kg, time 6 day; conditions: in vivo
How it was run: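 Six-day dog toxicology study with oral dosing; NOAEL-level Cmax; exposures compared between sexes and between day 0 and day 5.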

[43] = Protein binding in rat brain assessed as free fraction; type: ADME, tissue-based
Orexin receptor type 2 = molecular target: T1, Orexin receptor type 2 (Homo sapiens, UniProt O43614); experiment: Binding affinity to human OX2R
T1 sequence (O43614 whole entry): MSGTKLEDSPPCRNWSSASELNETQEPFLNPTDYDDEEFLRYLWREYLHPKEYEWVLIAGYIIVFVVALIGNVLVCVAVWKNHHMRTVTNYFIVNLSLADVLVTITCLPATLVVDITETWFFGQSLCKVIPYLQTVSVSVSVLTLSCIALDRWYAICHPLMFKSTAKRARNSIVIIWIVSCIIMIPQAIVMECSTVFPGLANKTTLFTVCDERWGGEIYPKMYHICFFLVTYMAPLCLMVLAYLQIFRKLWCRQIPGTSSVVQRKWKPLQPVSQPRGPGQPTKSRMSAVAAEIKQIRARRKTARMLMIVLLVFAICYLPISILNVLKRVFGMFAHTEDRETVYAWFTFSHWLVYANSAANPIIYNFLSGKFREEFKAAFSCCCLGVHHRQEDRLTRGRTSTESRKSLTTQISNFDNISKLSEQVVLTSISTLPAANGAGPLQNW

With O=C(c1cccc(F)c1-c1ncccn1)N1[C@@H]2CC[C@H]1[C@H](Nc1cnc(C(F)(F)F)cn1)C2 the AUC at 120 h [1] was 101000 ng·h/mL, the AUC at 312 h [2] was 36200 ng·h/mL and the bioavailability [3] was 119%. The Cmax [4] was 8800 ng/mL, the pKa [5] was less than 2 and the Cmax [6] was 1500 ng/mL. It also gave an Activity [7] of 100%, a hepatic extraction ratio [8] of less than 0.3 and a bioavailability [9] of 58%. The hepatic extraction ratio [10] was 0.31, the bioavailability [11] was 48% and the clearance [12] was 29 mL/min/kg. The AUC at 312 h [13] was 225000 ng·h/mL, the bioavailability [14] was 22% and the fraction unbound [15] was 0.21. The Cmax [16] was 2240 ng/mL, the Vd [17] was 1.4 L/kg and the Vd [18] was 0.6 L/kg. For the same compound, the Cmax [19] was 24800 ng/mL, the Papp B→A [20] was 64.4 ×10⁻⁶ cm/s and the fraction unbound [21] was 0.23. It also gave an Activity [22] of 70%, an AUC at 144 h [23] of 62000 ng·h/mL and a Cmax [24] of 6980 ng/mL. It also gave an Activity [25] of 100%, a concentration at 0.5 h [26] of 687 ng/mL and a clearance [27] of 17 mL/min/kg. It also gave a Vd [28] of 0.8 L/kg, a hepatic extraction ratio [29] of 0.4 and an Activity [30] of 17%. It also gave a Cmax [31] of 15000 ng/mL, a Vd [32] of 1.1 L/kg and an AUC [33] of 6870 ng·h/mL. For the same compound, the AUC at 312 h [34] was 386000 ng·h/mL, the clearance [35] was 21 mL/min/kg and the concentration at 0.5 h [36] was 4960 ng/mL. The concentration at 0.5 h [37] was 1190 ng/mL, the EC50 [38] was 0.085 µg/mL (≈ 0.185 µM) and the ED50 ([38]; po, time 60 min) was 1.3 mg/kg. The hepatic extraction ratio [39] was less than 0.3, the clearance [40] was 4.8 mL/min/kg and the clearance [41] was 0.9 mL/min/kg. The Cmax [42] was 15100 ng/mL, the fraction unbound [43] was 0.09 and the Ki (Orexin receptor type 2) was 700 nM.
